Test results: PMC5065790 (Bioorganic & medicinal chemistry, 2016)
pIC50: −log10 of the molar value.

How the values were obtained:
[1] = biological target: HIV-1 MA protein (Human immunodeficiency virus type 1 group M subtype B, UniProt P12493); test: HIV-1 MA crosslinking, dimer/monomer immunoblot; type: biochemical; details: 30 µM MA, 50 µM compound
Outline: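 Purified HIV-1 MA at 30 µM in 25 mM sodium phosphate (pH 7.8) plus 50 mM NaCl, incubated 2 h at 25°C with or without 50 µM test compound. Dimer and monomer bands were then measured, and percentage MA crosslinking was derived from them.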

[2] = system: HIV-1 virus particles; test: Inactivation of luciferase-transducing HIV-1; type: cell-based; details: 1 mM, virus treated 1 h at 37°C, HEK293T cells, 48 h
[3] = system: HIV-1; details: ref [21]–[3]; cited from earlier work
[4] = system: HIV-1 virus particles; test: Inactivation of GFP-transducing HIV-1; type: cell-based; details: 1 mM, virus treated 1 h at 37°C, HEK293T cells, 48 h
[5] = system: HIV-1 PrGag in immature virus particles; test: Virus crosslink analysis, immature HIV-1 particles; type: biochemical; details: 1 mM compound, 1 h at 25°C
[6] = Peptide crosslinking analysis; type: biochemical; details: 0.1 mM peptide, 1 mM compound, 2 h 25°C, reducing SDS-PAGE
[7] = biological target: HIV-1 MA-RNA binding (Human immunodeficiency virus type 1 group M subtype B, UniProt P12493); test: Fluorescence polarization; details: screen of 50,000 compounds
[8] = biological target: soluble guanylate cyclase; details: read-out: IC50 concentrations; ref [8]–[9]; cited from earlier work
[9] = system: leukotriene synthesis; details: read-out: IC50 concentrations; ref [8]–[9]; cited from earlier work

Row | Structure (SMILES) | MA dimer formation (in words) [1] | HIV-1 PrGag dimer band [5] | peptide dimer formation [6] | also measured
1 | COC1=C(Cl)C(=O)c2ncccc2C1=O [Compound 81048, 7-chloro-6-methoxy-5,8-quinolinedione] | significant levels of dimer formation |  |  | 
2 | c1ccc(SSc2ccccn2)nc1 [Aldrithiol-2, 2,2'-dipyridyldisulfide] |  |  |  | virus infectivity level after treatment (luciferase, in words) [2]: nearly mock-infection levels; concentrations that inactivate HIV-1 [3]: 300 to 1000 µM; virus infection levels (GFP-positive cells, in words) [4]: dramatically reduced virus infection levels
3 | O=C1C(Cl)=C(Cl)C(=O)c2ccccc21 [Compound 537, 2,3-dichloronaphthoquinone] | efficiently formed dimers | showed the HIV-1 PrGag dimer band | yielded dimers | 
4 | O=C1C(Cl)=C(Cl)C(=O)c2ncccc21 [Compound 81047, 6,7-dichloro-5,8-quinolinedione] | efficiently formed dimers |  |  | inhibition of MA-RNA binding in library screen (in words) [7]: potently inhibited MA-RNA binding
5 | O=C1C=CC(=O)N1CCN1C(=O)C=CC1=O [BMOE, bis-maleimidoethane] |  |  | yielded dimers | 
6 | O=C1C(Nc2ccccc2)=CC(=O)c2ncccc21 [LY83583, 6-anilino-5,8-quinolinequinone] |  |  |  | pIC50 [8]: 5.70 to 6.00; pIC50 [9]: 5.70 to 6.00
7 | O=C1C=CC(=O)c2cnccc21 [Compound 76882, 5,8-isoquinolinedione] | efficiently formed dimers |  |  | 
8 | COC1=C(Br)C(=O)c2ncccc2C1=O [Compound 102729, 7-bromo-6-methoxy-5,8-quinolinedione] | significant levels of dimer formation | to lower extents |  | 
9 | O=C1C=CC(=O)N1CCCCCCN1C(=O)C=CC1=O [BMH, 1,6-bis-maleimidohexane, reference compound] |  | a dimer band was observed | yielded dimers | 
